Calls of active or inactive are those of the source. No cut-off for these calls is given here.
How the values were obtained:
[1] = biological target: T1, Estrogen receptor (Homo sapiens) (UniProt P03372); experiment: Downregulation of ER-alpha levels in ER-positive human MCF-7 cells at 3 uM after 24 hrs by in-cell Western assay
T1 sequence (whole entry): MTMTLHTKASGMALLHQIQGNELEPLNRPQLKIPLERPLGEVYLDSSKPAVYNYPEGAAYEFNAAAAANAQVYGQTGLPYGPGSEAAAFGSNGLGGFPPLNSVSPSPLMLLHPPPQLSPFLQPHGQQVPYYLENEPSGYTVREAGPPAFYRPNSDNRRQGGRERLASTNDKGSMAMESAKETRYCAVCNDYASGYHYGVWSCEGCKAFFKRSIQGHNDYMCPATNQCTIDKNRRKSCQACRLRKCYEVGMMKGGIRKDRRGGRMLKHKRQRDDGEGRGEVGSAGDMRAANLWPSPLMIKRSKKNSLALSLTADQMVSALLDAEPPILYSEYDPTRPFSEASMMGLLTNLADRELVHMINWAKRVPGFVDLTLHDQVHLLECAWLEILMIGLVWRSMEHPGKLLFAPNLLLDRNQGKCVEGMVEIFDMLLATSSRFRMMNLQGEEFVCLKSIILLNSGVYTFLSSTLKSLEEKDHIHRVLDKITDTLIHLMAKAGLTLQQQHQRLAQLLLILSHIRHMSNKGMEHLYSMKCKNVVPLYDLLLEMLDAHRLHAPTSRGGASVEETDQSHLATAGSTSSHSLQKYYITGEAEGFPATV

[2] = biological target: T1, Estrogen receptor (Homo sapiens); experiment: Displacement of [3H]estradiol from full-length human ERalpha receptor by scintillation counting relative to estradiol
MDA-MB-231 = experiment: Antiproliferative activity against ERalpha-negative human MDA-MB-231 cells at 3 uM after 6 days by WST-1 assay; format: functional, cell-based
Summary of the method: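 ERα-negative MDA-MB-231 breast cancer cells screened for proliferation with compound at 3 μM; WST-1 read-out at 450 nm after 6 days, relative to vehicle.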

MCF7 [3] = experiment: Antiproliferative activity against ER-positive human MCF7 cells at 3 uM after 6 days by WST-1 assay; format: functional
Summary of the method: (§1)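 MCF-7 cells (ATCC), 6-day compound exposure; viability by WST-1 absorbance at 450 nm, expressed relative to vehicle-treated controls. Run in triplicate; 3 μM single-concentration screen values are averages of two to three independent experiments. Dose-response curves give IC50.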

Estrogen receptor [4] = biological target: T2, Estrogen receptor (Homo sapiens, UniProt P03372); experiment: Displacement of [3H]estradiol from full-length human ERalpha receptor by scintillation counting
T2 sequence (P03372 whole entry): T1 sequence (whole entry)

Estrogen receptor [5] = biological target: T2, Estrogen receptor; experiment: Downregulation of human ERalpha in human MCF-7 cells after 24 hrs by in-cell Western immunoassay method; format: cell-based
Summary of the method: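 MCF-7 cells at 3000 cells/well treated 24 h (3 μM screen or dose-response); formaldehyde-fixed, Triton-permeabilized, stained with rabbit HC-20 anti-ERα overnight at 4 °C, IR secondary plus Cell Tag 700 normalization; in-cell Western imaging, ERα relative to vehicle, average of at least three independent experiments.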

MCF7 [6] = experiment: Antiproliferative activity against ER-positive human MCF7 cells after 6 days by WST-1 assay; format: functional, cell-based; conditions: MCF7, 144 h
Summary of the method: as §1

Estrogen receptor [7] = biological target: T2, Estrogen receptor; experiment: Downregulation of ERalpha in human MCF-7 cells assessed as reduction of estradiol-induced PgR mRNA levels after 24 hrs by RT-PCR method; format: cell-based
Summary of the method: (§2)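 MCF-7 cells in full medium (5% FBS) with 3 × 10−10 M E2, treated 24 h across a concentration range; TRIzol RNA, reverse transcription, SYBR green qPCR for GREB1, PgR or pS2 normalized to 36B4, fold change versus vehicle; mean ± SD of at least two independent experiments in triplicate.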

Estrogen receptor [8] = biological target: T2, Estrogen receptor; experiment: Downregulation of ERalpha in human MCF-7 cells assessed as reduction of estradiol-induced GREB1 mRNA levels after 24 hrs by RT-PCR method; format: cell-based
Summary of the method: as §2

[9] = biological target: T1, Estrogen receptor (Homo sapiens); experiment: Downregulation of human ERalpha in human MCF-7 cells at 3 x 10^-6 M after 24 hrs by Western blot method; format: cell-based
Summary of the method: (§3)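 MCF-7 cells treated 24 h at 3 × 10−10, 3 × 10−8 or 3 × 10−6 M; whole-cell extracts with protease/phosphatase inhibitors, 10% SDS-PAGE, nitrocellulose, probed with anti-ERα F10 and β-actin; ERα given as percent of vehicle.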

[10] = biological target: T1, Estrogen receptor (Homo sapiens); experiment: Downregulation of human ERalpha in human MCF-7 cells at 3 x 10^-8 M after 24 hrs by Western blot method; format: cell-based
Summary of the method: as §3

Estrogen receptor [11] = biological target: T2, Estrogen receptor; experiment: Downregulation of ERalpha in human MCF-7 cells assessed as reduction of estradiol-induced pS2 mRNA levels after 24 hrs by RT-PCR method; format: cell-based
Summary of the method: as §2

[12] = biological target: T1, Estrogen receptor (Homo sapiens); experiment: Downregulation of human ERalpha in human MCF-7 cells at 3 x 10^-10 M after 24 hrs by Western blot method; format: cell-based
Summary of the method: as §3

SMILES	Activity [1]	RBA [2] [%]	Activity (MDA-MB-231)	Activity (MCF7 [3])	Ki (Estrogen receptor [4]) [nM]	further results
CCCCN(C)C(=O)/C=C/c1ccc(C(=C2C3CC4CC(C3)CC2C4)c2ccc(O)cc2)cc1	inactive	28	inactive	inactive	–	–
O=C(/C=C/c1ccc(C(=C2C3CC4CC(C3)CC2C4)c2ccc(O)cc2)cc1)OCCO	inactive	54	inactive	–	–	–
CC(C)CCCCCOC(=O)/C=C/c1ccc(C(=C2C3CC4CC(C3)CC2C4)c2ccc(O)cc2)cc1	Active	2.8	inactive	–	7.1	–
CCC(=C(c1ccc(O)cc1)c1ccc(/C=C/C(=O)O)cc1)c1ccccc1	–	–	inactive	–	–	–
CCCCOC(=O)/C=C/c1ccc(C(=C2C3CC4CC(C3)CC2C4)c2ccc(O)cc2)cc1	Active	11	inactive	40%	1.8	–
O=C(/C=C/c1ccc(C(=C2C3CC4CC(C3)CC2C4)c2ccc(O)cc2)cc1)NCCO	Active	109	inactive	24%	0.18	IC50 (Estrogen receptor [5]): 5.6 nM; IC50 (MCF7 [6]): 2.4 nM
COC(=O)/C=C/c1ccc(C(=C2C3CC4CC(C3)CC2C4)c2ccc(O)cc2)cc1	inactive	46	inactive	–	–	–
CN(C)CCNC(=O)/C=C/c1ccc(C(=C2C3CC4CC(C3)CC2C4)c2ccc(O)cc2)cc1	–	57	inactive	–	0.35	–
CCOC(=O)/C=C/c1ccc(C(=C2C3CC4CC(C3)CC2C4)c2ccc(O)cc2)cc1	inactive	13	inactive	–	3.3	–
O=C(/C=C/c1ccc(C(=C2C3CC4CC(C3)CC2C4)c2ccc(O)cc2)cc1)N(CCO)CCO	–	115	inactive	–	0.13	–
CCCCCC(=O)/C=C/c1ccc(C(=C2C3CC4CC(C3)CC2C4)c2ccc(O)cc2)cc1	–	12	inactive	–	1.7	–
CCCNC(=O)/C=C/c1ccc(C(=C2C3CC4CC(C3)CC2C4)c2ccc(O)cc2)cc1	–	18	inactive	Active	1.1	–
CN(CCO)C(=O)/C=C/c1ccc(C(=C2C3CC4CC(C3)CC2C4)c2ccc(O)cc2)cc1	–	–	inactive	–	–	–
O=C(/C=C/c1ccc(C(=C2C3CC4CC(C3)CC2C4)c2ccc(O)cc2)cc1)NCCCCCO	–	31	inactive	Active	0.65	–
NCCCNC(=O)/C=C/c1ccc(C(=C2C3CC4CC(C3)CC2C4)c2ccc(O)cc2)cc1	Active	54	inactive	Active	–	–
O=C(/C=C/c1ccc(C(=C2C3CC4CC(C3)CC2C4)c2ccc(O)cc2)cc1)OCCCO	inactive	28	inactive	–	–	–
O=C(/C=C/c1ccc(C(=C2C3CC4CC(C3)CC2C4)c2ccc(O)cc2)cc1)OCCCCO	Active	44	inactive	–	0.45	–
O=C(/C=C/c1ccc(C(=C2C3CC4CC(C3)CC2C4)c2ccc(O)cc2)cc1)NCCCO	–	47	inactive	30%	–	IC50 (Estrogen receptor [7]): 50 nM; IC50 (Estrogen receptor [8]): 50 nM; Activity [9]: Active; Activity [10]: Active; IC50 (Estrogen receptor [11]): 50 nM; Activity [12]: Active; IC50 (Estrogen receptor [5]): 0.53 nM; IC50 (MCF7 [6]): 1.9 nM
NCCNC(=O)/C=C/c1ccc(C(=C2C3CC4CC(C3)CC2C4)c2ccc(O)cc2)cc1	Active	35	inactive	Active	0.57	–
CCCCCNC(=O)/C=C/c1ccc(C(=C2C3CC4CC(C3)CC2C4)c2ccc(O)cc2)cc1	–	27	inactive	Active	0.74	–
N#C/C=C/c1ccc(C(=C2C3CC4CC(C3)CC2C4)c2ccc(O)cc2)cc1	Active	14	inactive	inactive	1.4	–
CCCCNC(=O)/C=C/c1ccc(C(=C2C3CC4CC(C3)CC2C4)c2ccc(O)cc2)cc1	Active	28	inactive	Active	–	–
O=C(O)/C=C/c1ccc(C(=C2C3CC4CC(C3)CC2C4)c2ccc(O)cc2)cc1	Active	51	inactive	Active	0.4	IC50 (Estrogen receptor [7]): 500 nM; IC50 (Estrogen receptor [8]): 500 nM; Activity [9]: Active; Activity [10]: Active; IC50 (Estrogen receptor [11]): 500 nM; Activity [12]: Active; IC50 (Estrogen receptor [5]): 17 nM; IC50 (MCF7 [6]): 31 nM
O=C(/C=C/c1ccc(C(=C2C3CC4CC(C3)CC2C4)c2ccc(O)cc2)cc1)NCCCCO	–	56	inactive	Active	0.36	–
CCCNS(=O)(=O)/C=C/c1ccc(C(=C2C3CC4CC(C3)CC2C4)c2ccc(O)cc2)cc1	Active	52	inactive	Active	0.38	–
O=C(/C=C/c1ccc(C(=C2C3CC4CC(C3)CC2C4)c2ccc(O)cc2)cc1)NCC(F)(F)F	inactive	15	inactive	–	1.33	–
NCCCCNC(=O)/C=C/c1ccc(C(=C2C3CC4CC(C3)CC2C4)c2ccc(O)cc2)cc1	Active	–	inactive	–	–	–
NC(=O)/C=C/c1ccc(C(=C2C3CC4CC(C3)CC2C4)c2ccc(O)cc2)cc1	inactive	71	inactive	–	0.27	–
